CHOP UPR activ: apoptotic UPR (CHOP) activation; CHO-CHOP luciferase reporter, luminescence; percent of tunicamycin response over DMSO baseline; activation, % at 10 µM; actives 0.34% (n = 330,000);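 active = at 10 µM dose, activation of 40% or more, normalized to positive control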;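 note: 100% = tunicamycin at 10 µg/mL and 0% = DMSO alone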
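Dosing – one dose, 10 µM in 0.5% DMSO · System – CHO-CHOP cells, stable luciferase reporter of PERK-eIF2a-CHOP signalling · Input – 500 cells/well · Control set – tunicamycin 10 µg/mL final as positive, DMSO-only wells as negative · Timing – 6 h compound treatment, 37 °C · Measure – % activation vs tunicamycin · Technique – luminescence read with Steady-Glo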
Mdm2-MdmX inh: disrupts the human Mdm2-MdmX interaction. O15151+Q00987. SaOS-2 split-luciferase Mdm2/MdmX complementation, luminescence. inhibition, % at 8 µM. actives 3% (n = 330,000). AID 485346;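 active = inhibition of at least 50% at 8 µM in the primary screen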
Target sequence (O15151 whole entry, looked up): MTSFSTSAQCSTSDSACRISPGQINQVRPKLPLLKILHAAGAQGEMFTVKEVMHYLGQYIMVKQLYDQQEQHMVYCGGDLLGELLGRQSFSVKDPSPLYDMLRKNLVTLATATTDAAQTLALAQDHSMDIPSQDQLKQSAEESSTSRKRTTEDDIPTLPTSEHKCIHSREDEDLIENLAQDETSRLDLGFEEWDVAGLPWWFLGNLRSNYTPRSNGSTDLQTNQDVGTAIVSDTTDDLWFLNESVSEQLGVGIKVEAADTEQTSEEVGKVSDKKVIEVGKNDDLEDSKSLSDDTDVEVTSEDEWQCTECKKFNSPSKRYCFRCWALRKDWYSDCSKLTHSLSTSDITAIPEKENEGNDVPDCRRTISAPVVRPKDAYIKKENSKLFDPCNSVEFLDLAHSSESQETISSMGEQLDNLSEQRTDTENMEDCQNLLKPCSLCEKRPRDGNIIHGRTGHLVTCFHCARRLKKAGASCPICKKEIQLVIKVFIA
Target sequence (Q00987 whole entry, looked up): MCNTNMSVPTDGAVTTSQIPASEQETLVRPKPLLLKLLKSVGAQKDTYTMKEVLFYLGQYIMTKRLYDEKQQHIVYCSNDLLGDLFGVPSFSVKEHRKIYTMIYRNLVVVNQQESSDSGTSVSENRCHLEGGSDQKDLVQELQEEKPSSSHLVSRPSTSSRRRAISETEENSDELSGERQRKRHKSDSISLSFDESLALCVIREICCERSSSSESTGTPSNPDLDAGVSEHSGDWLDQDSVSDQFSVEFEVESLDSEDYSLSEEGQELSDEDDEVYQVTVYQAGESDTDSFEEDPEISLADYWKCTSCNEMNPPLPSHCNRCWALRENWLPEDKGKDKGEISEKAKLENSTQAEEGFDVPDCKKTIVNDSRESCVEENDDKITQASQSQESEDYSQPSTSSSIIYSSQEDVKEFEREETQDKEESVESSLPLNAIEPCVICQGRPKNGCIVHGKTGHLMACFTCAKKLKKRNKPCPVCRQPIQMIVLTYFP
CSC inhib: blocks cancer stem cells | inhibition, % at 7.5 µM | cancer stem cell-like cells viability, luminescence | actives 1.1% (n = 300,000); in the data active = inhibition above about 75%; inconclusive = no clear call, values can overlap the other calls; tested in HMLE shEcad cells
Beta cell apopt: blocks beta cell apoptosis. INS-1E cytokine-induced death, ATP luminescence, 48 h; percent of positive-control rescue, neutral wells zero. actives 0.8% (n = 300,000). AID 435005. protection from apoptosis, % (test concentration not listed);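 active = Every replicate reaches about 75%, or at least half do and their mean reaches it too, limit read from the data; inconclusive = At least half of replicates reach the limit but their mean does not; inactive = Under half of replicates reach the limit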;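 note: 0% = cytokine-treated negative control wells and 100% = positive control rescue; higher means more ATP so stronger rescue from cytokine killing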
T cruzi repl: T. cruzi replication inhibition. T. cruzi beta-gal in NIH3T3, luminescence, 90 h. inhibition, % (no concentration beside the values). actives 1.4% (n = 300,000). AID 1885;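 active = mean inhibition across valid replicates above about 55%, limit read from the data; inconclusive = mean below that limit but half or more replicates reach it; inactive = mean below it, under half of replicates reach it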;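 note: signal also drops with host cell toxicity which is not excluded here; 0% = plate median of DMSO wells and 100% = zero luminescence signal; higher percent means less beta-gal luminescence so fewer parasites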
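assay system = mouse NIH/3T3 fibroblasts infected with β-gal-expressing T. cruzi Tulahuen C4 | input = 5,000 NIH/3T3 host cells per well | buffer or medium = DMEM plus 2% FBS | timing = 3 h host attachment, then at least 90 h co-culture | measured by = GalScreen luminescence, 60 min | evaluation = luminescence reflecting intracellular parasite burden, expressed as percent inhibition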
XBP1 UPR activ: activators of adaptive arm of unfolded protein response (XBP1); CHO-XBP1 luciferase reporter, IRE1-XBP1 UPR activation, luminescence; percent of tunicamycin response, DMSO as zero; activation, % at 20 µM; actives 0.33% (n = 330,000);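 active = versus positive control, 20 µM dose yields 30% or more activation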;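 note: 100% = tunicamycin at 10 µg/mL and 0% = DMSO only wells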
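Signal: luciferase luminescence; Assay system: CHO-XBP1 luciferase reporter cells; Amount: one thousand reporter cells per well; Dosing: 20 µM single concentration, DMSO 1%; Benchmarks: high control tunicamycin 10 µg/mL final, low control DMSO vehicle only; Schedule: 6 h compound exposure at 37 °C, 5% CO2; Evaluation: percent activation relative to tunicamycin reference.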
Mdm2-MdmX conf: human Mdm2/MdmX binding inhibition, confirmed | inhibition, % at 8 µM | shares compounds with Mdm2-MdmX inh | actives 55% (n = 10,000) | AID 489028 | luminescent assay; in the data active = inhibition above about 40%
Full FLuc ctr: full-length luciferase inhibition in Mdm2/MdmX counter-screen; SaOS-2 full-length luciferase counterscreen, luminescence; actives 77% (n = 6,200); shares compounds with Mdm2-MdmX inh; inhibition, % at 8 µM;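 active = mean inhibition at 8 µM reaching about 37%, which flags the compound as non-specific, limit read from the data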;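 note: p53-null SaOS-2 cells with luciferase driven by a doxycycline-inducible promoter; compound on cells about two nights before reading with doxycycline added after day one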
Numbers without * were called inactive; ? = inconclusive; · = no result shown. Hits are enriched below; roughly 5% of the tested compounds scored in any of these assays.

SMILES	CHOP UPR activ	Mdm2-MdmX inh	CSC inhib	Beta cell apopt	T cruzi repl	XBP1 UPR activ	Mdm2-MdmX conf	Full FLuc ctr
COc1ccc(Nc2nc(-c3sc(C)nc3C)cs2)c(OC)c1	6	65*	57	·	-26	-3	56*	63*
S=C(NCCCN1CCOCC1)N1CCN(c2nc(-c3ccc(Cl)cc3)cs2)CC1	7	62*	104*	85*	2	28	11	·
S=C1NCCc2ccc(Cl)cc2C1c1ccccc1Cl (stereo not drawn)	-1	4	11	0	5	-1	·	·
CCc1nc2c(cnn2-c2ccc(Cl)cc2)c(=O)n1-c1ccc2c(c1)OCCO2	2	56*	57	0	24	9	22	·
C=CCn1cc(CN2CCC(C(=O)Nc3cccc(-c4cccc(F)c4)c3)CC2)c(C)n1	3	51*	0	0	11	-1	31	·
COc1ccc(NS(=O)(=O)c2cc(C(=O)O)ccc2C)cc1	-3	25	-7	-10	-8	-1	·	·
Cc1[nH]c2ccccc2c1/C=N/NC(=O)c1cccs1	1	31	-4	-11	-3	4	·	·
N/C(=N\OC(=O)c1cccc(Cn2cc(C(F)(F)F)ccc2=O)c1)c1ccccc1	2	68*	9	113*	3	0	24	·
O=C(CN1C(=O)NC2(CCCCC2)C1=O)Nc1cc(C(F)(F)F)ccc1N1CCCCC1	0	19	-13	-7	21	3	·	·
O=C(COc1ccc(Cl)cc1Cl)N/N=C/CCc1ccccc1	0	40	-10	-10	0	0	·	·
CN1CCN(c2nc(-c3ccccc3)c3cc(Cl)ccc3n2)CC1	4	19	23	-3	52	3	·	·
O=C(CCS(=O)(=O)c1ccccc1)N(CCCN1CCOCC1)c1nc2c(F)cccc2s1	29	79*	·	-20	55*	-8	58*	38*
CCn1c(NC(=O)Nc2cccc(C)c2C)cc2sccc21	-2	-10	2	-7	5	-1	·	·
COCCCNC(=O)CCN1N=C(c2ccccc2)CCC1=O	0	15	-8	0	-1	-2	·	·
O=C(N/N=C/c1ccccc1)c1[nH]c2ccc(Br)cc2c1-c1ccccc1	1	63*	46	10	-8	14	67*	83*
Cc1ccc(Cn2c(O)c(N=NC(=S)Nc3ccccc3F)c3ccccc32)cc1	1	57*	27	14	66*	0	60*	48*
CCOC(=O)c1[nH]c(C)c(C(=O)OCC(=O)N2CCc3ccccc32)c1C	-1	-1	12	6	-2	13	·	·
CNc1c(N)c(=O)oc2ccccc12	0	24	-8	·	-2	1	·	·
O=C(CN1CCC(Cc2ccccc2)CC1)NC(=O)NCc1ccccc1	2	24	-1	-2	-2	3	·	·
COc1ccc(C(O)Cc2nccn2C)cc1 (stereo not drawn)	0	2	-5	·	-12	0	·	·
O=C(NC1CCCCC1)C(c1ccccc1)N(C(=O)Cc1ccsc1)c1ccccc1 (stereo not drawn)	-1	18	-8	-8	-1	-1	·	·
C=CCn1cnc2c(c1=O)c1nc3ccccc3nc1n2/N=C/c1cccc(OC)c1OC	10	59*	33	2	·	24	31	·
COc1ccccc1CNC(=O)COC(=O)c1cc(=O)c2ccccc2o1	-2	-10	-10	-1	·	-2	·	·
C=CC(=O)Nc1ccc(Nc2nc(NC3CCC(N(C)C)CC3)nc3c2ncn3C(C)C)cc1 (stereo not drawn)	-2	96*	·	43	·	-4	100*	52*
CCN1CCCC1CNC(=O)C1CCN(Cc2nc(-c3cccc(Br)c3)oc2C)CC1 (stereo not drawn)	1	84*	·	0	43	0	100*	4

Screening data as filed in PubChem.
